# DENV2 CPE rescue – inhibitors of DENV2 cytopathic effect, primary screen, cell-based, plate reader, single concentration; DENV2-infected cells, cytopathic effect rescue; 350,000 tested, 1.7% active; CPE inhibition, % at 9.99 µM; in the data active means CPE inhibition above about 20%, passing the limit was not always enough; inconclusive means no clear call, values can overlap the other calls; tested in BHK-21 cells;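 further: 0% = median of neutral control wells and 100% = median of positive control wells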
# CAL PDZ FP-1 – untagged CAL PDZ binding inhibitors, primary screen, biochemical, fluorescence polarization, HTS | 300,000 tested, 0.92% active | Golgi-associated PDZ and coiled-coil motif-containing protein (Homo sapiens), Q9HD26 | AID 602252, 2012 | purified CAL PDZ, TMR-peptide fluorescence polarization, 1 h | inhibition, % at 24.9 µM;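 active means mean inhibition of at least 30% with at least half of replicates also reaching 30%; inconclusive means no clear call, values can overlap the other calls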;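 further: 0% = DMSO neutral control and 100% = excess unlabeled competitor peptide PRC23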
# ERAP1 inh – human ERAP1 aminopeptidase inhibitors, primary screen, biochemical, single point, plate reader; 340,000 tested, 0.15% active; recombinant ERAP1, Leu-AMC fluorescence, 60 min; inhibition, % at 10.7 µM; Endoplasmic reticulum aminopeptidase 1 (Homo sapiens), Q9NZ08;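 active means mean replicate inhibition of at least 30%, or all replicates individually reaching that 30% level; inactive means mean below 30% and not every replicate reaching it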;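 further: 0% = neutral control wells and 100% = L-leucinethiol positive control wells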
# Target sequence (Q9NZ08 whole entry, looked up): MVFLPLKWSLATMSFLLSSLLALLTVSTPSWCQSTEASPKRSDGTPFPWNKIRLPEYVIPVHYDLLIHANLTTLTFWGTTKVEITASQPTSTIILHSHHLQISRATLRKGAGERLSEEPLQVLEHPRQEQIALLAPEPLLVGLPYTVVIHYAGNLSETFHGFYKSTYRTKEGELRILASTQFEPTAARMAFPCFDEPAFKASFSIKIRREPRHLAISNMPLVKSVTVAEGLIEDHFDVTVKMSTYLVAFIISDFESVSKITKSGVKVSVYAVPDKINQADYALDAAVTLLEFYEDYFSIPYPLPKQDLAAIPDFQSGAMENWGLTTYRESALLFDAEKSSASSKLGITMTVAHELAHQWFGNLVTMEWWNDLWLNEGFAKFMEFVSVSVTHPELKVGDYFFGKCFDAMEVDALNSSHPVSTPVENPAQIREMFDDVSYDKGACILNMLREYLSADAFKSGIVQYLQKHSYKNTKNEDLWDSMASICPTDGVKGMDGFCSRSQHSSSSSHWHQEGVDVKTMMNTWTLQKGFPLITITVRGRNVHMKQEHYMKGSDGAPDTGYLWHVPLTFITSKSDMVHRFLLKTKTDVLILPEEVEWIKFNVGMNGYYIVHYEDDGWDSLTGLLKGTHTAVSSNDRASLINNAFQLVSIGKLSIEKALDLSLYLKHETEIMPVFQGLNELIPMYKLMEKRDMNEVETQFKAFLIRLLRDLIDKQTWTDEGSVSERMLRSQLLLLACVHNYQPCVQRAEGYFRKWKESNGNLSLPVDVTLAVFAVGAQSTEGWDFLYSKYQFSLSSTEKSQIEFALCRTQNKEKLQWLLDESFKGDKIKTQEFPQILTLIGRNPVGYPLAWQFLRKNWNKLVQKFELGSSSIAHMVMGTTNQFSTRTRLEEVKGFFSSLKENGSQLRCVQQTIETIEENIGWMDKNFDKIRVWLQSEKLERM
# S100A4 MyoIIA – inhibitors of S100A4-myosin IIA peptide binding, primary screen, biochemical, fluorescence polarization, TAMRA-MyoIIA peptide; inhibition, % at 10.7 µM; 360,000 tested, 0.14% active; Protein S100-A4 (Homo sapiens), P26447;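 active means mean inhibition of at least 70% across replicates, with every replicate also reaching that level; inconclusive means mean inhibition reaches 70% but some replicates fall short; inactive means mean inhibition below 70%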
#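 Material: S100A4 monomer protein / Buffer or medium: 50 mM HEPES pH 7.2, 10 mM CaCl2, 100 mM KCl / Times: 5 min incubation before reading / Benchmarks: neutral control DMSO, positive control TFP / Reagent: labelled myosin peptide probe, 5 nM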
# CAL PDZ FP-2 – CAL PDZ peptide-binding inhibitors, primary screen, biochemical, fluorescence polarization, Cer-tagged CAL PDZ, HTS | Golgi-associated PDZ and coiled-coil motif-containing protein (Homo sapiens), Q9HD26 | AID 504414, 2011 | inhibition, % at 20 µM | 330,000 tested, 0.02% active | purified CAL PDZ, TMR-peptide fluorescence polarization, 1 h;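 active means highest replicate inhibition of at least 40%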;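 further: plate controls were DMSO neutral control wells for no effect and unlabeled competitor peptide control wells for full effect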
#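 Test system: tagged CAL PDZ domain / Buffer or medium: sodium phosphate/NaCl buffer pH 7.4 with TCEP, IgG, Thesit / Reagent: TMR-labelled reporter peptide T*-PRC34 bound in PDZ groove / Compound dosing: single point, 20 µM / Schedule: 1 h incubation at room temperature before polarization reading / Technique: fluorescence polarization (mP) / Benchmarks: unlabelled peptide, DMSO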
# SIRT5 block – SIRT5 desuccinylase inhibitors, primary screen, biochemical, fluorescence imaging, single point, set 5; NAD-dependent protein deacylase sirtuin-5, mitochondrial (Homo sapiens), Q9NXA8; Purified SirT5, succinyl-peptide AMC, trypsin-coupled fluorescence; inhibition, % at 15 µM; 330,000 tested, 1.1% active; AID 652115, 2013; in the data active means inhibition above about 15%; inconclusive means no clear call, values can overlap the other calls
# * marks the source's active call; other numbers are inactive results; ? = inconclusive; / = no result shown. Hits are enriched below; roughly 2.9% of the tested compounds scored in any of these assays.
SMILES,DENV2 CPE rescue,CAL PDZ FP-1,ERAP1 inh,S100A4 MyoIIA,CAL PDZ FP-2,SIRT5 block
COc1ccc(-c2ccc3n(c2=O)C[C@@H]2[C@@H](CO)[C@H](C(=O)N4CCOCC4)[C@H]3N2C)cc1,-9,/,-3,-1,/,-44
CN(C)CC(=O)N[C@H]1CC[C@H](CCn2cc(C3CCCCC3)nn2)O[C@H]1CO,41*,/,1,2,/,0
O=C(C1CC1)N1CCc2cc(S(=O)(=O)NCCCN3CCCCC3)ccc21,-2,0,1,-12,-1,-4
N#Cc1ccc(OCC(=O)NN2Cc3ccccc3C2=N)cc1,0,-3,1,-10,0,-6
C[C@H](CO)N1C[C@H](C)[C@@H](CN(C)Cc2ccc(C(F)(F)F)cc2)Oc2ccc(NS(=O)(=O)c3ccc(F)cc3)cc2CC1=O,8,/,-2,-1,/,35*
CCSc1nnc(NC(=O)CCNC(=O)c2ccccc2Cl)s1,11,115*,-2,7,0,1
Cc1ccc(S(=O)(=O)OCC(=O)Nc2ccc(C(=O)O)c(O)c2)cc1,4,-7,-3,-1,-1,53*
C[C@H]1CCCCO[C@H](CN(C)C(=O)Nc2ccc(F)cc2)[C@@H](C)CN([C@@H](C)CO)C(=O)c2cc(NS(=O)(=O)c3cccs3)ccc2O1,27*,/,-3,-5,/,8
COc1cc(NC(=O)CSCC(=O)N(C)C2CCCCC2)cc(OC)c1,?,/,3,2,-4,1
COc1ccccc1C=NNc1ccc([N+](=O)[O-])cn1,-5,-2,2,-2,1,/
CC1(C)CC[C@]2(C(=O)O)CC[C@]3(C)C(=CC[C@@H]4[C@@]5(C)CC[C@H](O[C@@H]6O[C@H](C(=O)O)[C@@H](O)[C@H](O[C@@H]7OC[C@H](O)[C@H](O)[C@H]7O)[C@H]6O)C(C)(C)[C@@H]5CC[C@]43C)[C@@H]2C1,-2,-8,/,-6,-1,/
COCCNC(=O)c1cc2c(c(-c3cccc(-c4ccc(C#N)cc4)c3)n1)[C@H](CCO)N(C(=O)CC1CC1)C2,-13,/,-3,3,/,2
CN(C)C(=O)c1cccc(-c2ccccc2[C@H]2[C@@H](C#N)N(C(=O)C3CC3)[C@H]2CO)c1,43*,/,1,10,/,0
C[C@H]1CN([C@@H](C)CO)C(=O)c2cc(Br)cnc2O[C@@H]1CN(C)C(=O)c1ccc(F)cc1,0,/,-1,1,/,-4
Cc1noc(C)c1NC(=O)N(C)C[C@@H]1Oc2c(NS(=O)(=O)c3ccccc3)cccc2C(=O)N([C@@H](C)CO)C[C@@H]1C,125*,/,1,2,/,4
O=C(C1CCCCC1)N1CC2(C1)[C@@H](c1ccccc1)[C@@H](CO)N2Cc1cncnc1,11,/,-1,-47,/,-2
O=C(NCC[C@@H]1CC[C@H](NS(=O)(=O)c2cccc(F)c2)[C@H](CO)O1)C1CCCC1,-13,/,2,-1,/,-2
O=C(CCN1CCCCC1)NCC[C@H]1CC[C@H](NC(=O)Cc2cccnc2)[C@H](CO)O1,-2,/,-2,2,/,0
CCN(CCn1cccn1)C(=O)c1cc(COc2ccc(F)c(F)c2)on1,6,57*,-4,-4,0,3

# Bioassay records: PubChem BioAssay, Broad Institute
